Results published in the array DNA melting data of Ke et al. (doi:10.1101/2024.01.08.574731).

What was measured:
[1] = melting temperature; fluorescence melt of hairpins on a sequencing array, two-state fit, raised by 9.35 °C to match UV melts; settings: sodium 0.088 M
Procedure, shortened: (§1)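 Library hairpins on a sequenced MiSeq flow cell carried annealed Cy3 and quencher oligos, and their Cy3 fluorescence was imaged in 50 mM Na-HEPES pH 8.0 with 25 mM NaCl, in 2.5 °C steps up to 60 °C. Signals were normalised to Cy3 before quenching and to control constructs. Melting temperature and folding enthalpy were obtained from bootstrapped two-state fits, combined by inverse-variance weighting across four replicates, and the fitted temperatures were then raised by 9.35 °C to match UV melts.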

[2] = folding enthalpy; higher = less favourable; fluorescence melt of hairpins on a sequencing array, two-state fit; settings: sodium 0.088 M
Procedure, shortened: as §1

Sequence | Tm [1] | folding enthalpy [2]
CGTCCGCGGAAACGCACG (((..(((....)))))) | 33.5 °C | -12 kcal/mol
CGTCCGGAAACGGCAACG ((((((....)))..))) | 38.5 °C | -14.8 kcal/mol
CGTCCGGAAACGGGAACG ((((((....)))..))) | 38.9 °C | -22.5 kcal/mol
CGTCGCGGAAACGCAACG (((.(((....))).))) | 50.5 °C | -28.8 kcal/mol
CGTCGCGGAAACGCACG (((.(((....)))))) | 50.5 °C | -19.4 kcal/mol
CGTCGGAAACGACG (((((....))))) | 69.2 °C | -27.6 kcal/mol
CGTCGTCGGAAACGAACG (((..(((....)))))) | 48.8 °C | -24.9 kcal/mol
CGTCTACGGAAACGTACG (((..(((....)))))) | 31.5 °C | -11.6 kcal/mol
CGTGACCGGAAACGGACG (((..(((....)))))) | 36.2 °C | -15.7 kcal/mol
CGTGACGGAAACGTTACG (((.(((....))).))) | 52.2 °C | -29.3 kcal/mol
CGTGCGGAAACGCAAACG ((((((....)))..))) | 45.3 °C | -19.9 kcal/mol
CGTGCGGAAACGCAACG ((((((....))).))) | 53.9 °C | -27.5 kcal/mol
CGTGCGGAAACGCGACG ((((((....))).))) | 55.1 °C | -23.5 kcal/mol
CGTGCGGAAACGCTACG ((((((....))).))) | 50.6 °C | -27.6 kcal/mol
CGTGGCGGAAACGCGACG (((.(((....))).))) | 57.7 °C | -35.6 kcal/mol
CGTGGCGGAAACGCTACG (((.(((....))).))) | 59.6 °C | -33.8 kcal/mol
CGTGGGCGGAAACGCACG (((..(((....)))))) | 53.1 °C | -13.4 kcal/mol
CGTTAACGGAAACGTACG (((..(((....)))))) | 37 °C | -17.6 kcal/mol
CGTTACGGAAACGTGACG (((.(((....))).))) | 51.5 °C | -52.2 kcal/mol
CGTTCCGGAAACGGACG (((.(((....)))))) | 49.9 °C | -30.8 kcal/mol
CGTTCGCGGAAACGCACG (((..(((....)))))) | 40.4 °C | -13.6 kcal/mol
CGTTCGGAAACGAGCACG ((((((....)))..))) | 30.7 °C | -13.2 kcal/mol
CGTTCGGAAACGATCACG ((((((....)))..))) | 30.9 °C | -13.9 kcal/mol

Sequence | Tm [1] | folding enthalpy [2]
CGTTCTCGGAAACGAACG (((..(((....)))))) | 35.8 °C | -19.2 kcal/mol
CGTTGCGGAAACGCTACG (((.(((....))).))) | 56 °C | -33.4 kcal/mol
CGTTTTCGGAAACGAACG (((..(((....)))))) | 37 °C | -12.1 kcal/mol
CTACAGAAATGTAG (((((....))))) | 36.5 °C | -13.3 kcal/mol
CTACGGAAACGTAG (((((....))))) | 49.4 °C | -24.9 kcal/mol
CTATCGAAAGATAG (((((....))))) | 47.1 °C | -21.7 kcal/mol
CTGTGGAAACACAG (((((....))))) | 52.1 °C | -19.7 kcal/mol
CTGTTGAAAAACAG (((((....))))) | 42.3 °C | -23.7 kcal/mol
CTTTCGAAAGAAAG (((((....))))) | 47.3 °C | -19.3 kcal/mol
CTTTGGAAACAAAG (((((....))))) | 37.1 °C | -22.4 kcal/mol
CTTTTGAAAAAAAG (((((....))))) | 30.1 °C | -7.85 kcal/mol
GAAAAAGCGAAAGCTTTC (((..(((....)))))) | 33.2 °C | -12.1 kcal/mol
GAAAACCCGAAAGGGTTC (((..(((....)))))) | 39.8 °C | -8.48 kcal/mol
GAAAACGAAAGTTTCTTC ((((((....)))..))) | 46.6 °C | -35 kcal/mol
GAAAACGAAAGTTTTTTC ((((((....)))..))) | 38.9 °C | -20.7 kcal/mol
GAAAACGGAAACGTTTCC (.(((((....))))).) | 34.1 °C | -15.1 kcal/mol
GAAAACGGAAACGTTTTC (((((((....))))))) | 57.9 °C | -39.4 kcal/mol
GAAAATGCGAAAGCATTC (((..(((....)))))) | 32.7 °C | -10 kcal/mol
GAAAATGGAAACGTTTTC (((((.(....).))))) | 37.8 °C | -32.3 kcal/mol
GAAACACGAAAGTGCTTC (((.(((....))).))) | 43.8 °C | -22.5 kcal/mol
GAAACACGAAAGTGGTTC (((.(((....))).))) | 55 °C | -44.3 kcal/mol
GAAACAGCGAAAGCTTTC (((..(((....)))))) | 29.1 °C | -15.3 kcal/mol
GAAACAGGAAACCGTTTC (((((.(....).))))) | 35.8 °C | -24.3 kcal/mol

Sequence | Tm [1] | folding enthalpy [2]
GAAACAGGAAACTGTTCC (.(((((....))))).) | 35.3 °C | -14.9 kcal/mol
GAAACCCGAAAGGGATTC (((.(((....))).))) | 49.3 °C | -23.6 kcal/mol
GAAACCGAAAGGTACTTC ((((((....)))..))) | 34.6 °C | -17.8 kcal/mol
GAAACCGAAAGGTATTTC ((((((....)))..))) | 26.6 °C | -12.4 kcal/mol
GAAACCGAAAGGTCCTTC ((((((....)))..))) | 30.7 °C | -14.6 kcal/mol
GAAACGACGAAAGTCTTC (((..(((....)))))) | 29.5 °C | -9.41 kcal/mol
GAAACGCCGAAAGGCTTC (((..(((....)))))) | 23.1 °C | -7.92 kcal/mol
GAAACGCGAAAGCGTTC (((.(((....)))))) | 50.6 °C | -8.94 kcal/mol
GAAACGGGAAACCATTTC ((((.((....)).)))) | 28.8 °C | -21.5 kcal/mol
GAAACGGGAAACCGTTTC (((((((....))))))) | 60.3 °C | -50.9 kcal/mol
GAAAGACCGAAAGGTTTC (((..(((....)))))) | 28.8 °C | -11.5 kcal/mol
GAAAGACGAAAGTCATTC (((.(((....))).))) | 38.2 °C | -21.1 kcal/mol
GAAAGACGAAAGTCTTC (((.(((....)))))) | 44.3 °C | -12.6 kcal/mol
GAAAGCGAAAGCTAATTC ((((((....)))..))) | 28.8 °C | -8.31 kcal/mol
GAAAGCGAAAGCTCTTTC ((((((....)))..))) | 38.2 °C | -16.7 kcal/mol
GAAAGCGAAAGCTTTTTC ((((((....)))..))) | 49 °C | -14.2 kcal/mol
GAAAGCGGAAACGCTCTC ((.((((....)))).)) | 35 °C | -12.3 kcal/mol
GAAAGGCCGAAAGGCTTC (((..(((....)))))) | 28.5 °C | -8.26 kcal/mol
GAAAGGCGAAAGCCGTTC (((.(((....))).))) | 46.7 °C | -11.9 kcal/mol
GAAAGGGAAACCTTTC ((((((....)))))) | 47 °C | -30 kcal/mol
GAAAGGGGAAACCCTTTC (((((((....))))))) | 54.8 °C | -47 kcal/mol
GAAAGTGAAAACTTTC ((((((....)))))) | 47.7 °C | -27.2 kcal/mol
GAAAGTGGAAACACTTTC (((((((....))))))) | 56.8 °C | -36.1 kcal/mol

Sequence | Tm [1] | folding enthalpy [2]
GAAAGTGGAAACATTTTC ((((.((....)).)))) | 32.1 °C | -27.4 kcal/mol
GAAATACGAAAGTAATTC (((.(((....))).))) | 32.9 °C | -15 kcal/mol
GAAATACGAAAGTATTC (((.(((....)))))) | 38.9 °C | -12.8 kcal/mol
GAAATAGAAATATTTC ((((((....)))))) | 32.7 °C | -21.9 kcal/mol
GAAATCCCGAAAGGGTTC (((..(((....)))))) | 26.2 °C | -9.79 kcal/mol
GAAATCCGAAAGGATTC (((.(((....)))))) | 46.4 °C | -11.2 kcal/mol
GAAATCGGAAACGATCTC ((.((((....)))).)) | 29.3 °C | -17.4 kcal/mol
GAACAACGAAAGTTATTC (((.(((....))).))) | 30.1 °C | -18.4 kcal/mol
GAACAACGAAAGTTTTC (((.(((....)))))) | 28.2 °C | -11.8 kcal/mol
GAACAAGGAAACCTGTTC (((((.(....).))))) | 37.3 °C | -25.7 kcal/mol
GAACACACGAAAGTGTTC (((..(((....)))))) | 46.2 °C | -20.5 kcal/mol
GAACACGAAAGTGAGTTC ((((((....)))..))) | 35.7 °C | -16.4 kcal/mol
GAACACGAAAGTGGGTTC ((((((....)))..))) | 37.1 °C | -16.4 kcal/mol
GAACACGAAAGTGGTTTC ((((((....)))..))) | 35.5 °C | -14 kcal/mol
GAACACGAAAGTGTTC ((((((....)))))) | 69 °C | -30.9 kcal/mol
GAACACGAAAGTGTTTC ((((((....))).))) | 52.9 °C | -12.4 kcal/mol
GAACAGCGAAAGCTATTC (((.(((....))).))) | 34.7 °C | -15.6 kcal/mol
GAACATGGAAACACGTTC ((((.((....)).)))) | 33 °C | -27.5 kcal/mol
GAACATGGAAACATGTCC (.(((((....))))).) | 35.8 °C | -15.4 kcal/mol
GAACATGGAAACATGTTC (((((((....))))))) | 56.2 °C | -43.3 kcal/mol
GAACCAGAAATGGTTC ((((((....)))))) | 54.2 °C | -33.6 kcal/mol
GAACCAGGAAACTGGTTC (((((((....))))))) | 62 °C | -45.1 kcal/mol
GAACCCGAAAGGGATTTC ((((((....)))..))) | 29.5 °C | -11.1 kcal/mol
